FAS-TE inh – FAS thioesterase (human) inhibition; P49327; recombinant FAS-TE, OMFH fluorogenic substrate, fluorescence endpoint; inhibition, % at 15 µM; actives 0.67% (n = 360,000);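 active = compounds whose normalised, plate-corrected inhibition of enzyme fluorescence in the single-dose primary screen is 50% or more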;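 also: 0% = DMSO with enzyme and 100% = substrate without enzyme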
ADAM17 inh – inhibits human ADAM17 | P78536 | actives 0.83% (n = 370,000) | recombinant ADAM17, EDANS/DABCYL FRET peptide cleavage | AID 720648 | inhibition, % at 6.95 µM;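 active = inhibition above the mean of compounds lying between control limits plus 3 SD, set per campaign, cut at about 8.5% in these data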;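 also: 0% = DMSO-only wells as the low control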
SENP1 FRET inh – inhibitors of human SENP1 SUMO protease catalytic domain | recombinant SENP1 catalytic domain, CyPet-SUMO1-YPet FRET cleavage | inhibition, % at 10 µM | actives 0.21% (n = 360,000);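 active = inhibition at least 30% at 10 µM, raw YFP signal under a set limit, fluorescence ratio 0.5 to 1.5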;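 also: 0% = enzyme with DMSO and 100% = no enzyme wells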
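Material – human SENP1 catalytic domain · Input – SENP1 enzyme, 20 pM final · Compound dosing – single concentration of 10 µM compound, 0.5% DMSO final · Timing – enzyme reaction for 50 min at room temperature, dark · Measured by – FRET fluorescence in CFP and YFP emission channels · Control set – no-enzyme wells low, DMSO-plus-enzyme wells high control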
ADAM10 inh – ADAM10 inhibition, QFRET primary screen; actives 0.62% (n = 370,000); O14672; recombinant ADAM10, EDANS/DABCYL FRET peptide cleavage, 3 h; inhibition, % at 7 µM;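 active = inhibition above a per-campaign cutoff equal to the mean of compounds falling between control-based bounds plus 3 SD, cut at about 20% in these data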;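 also: 0% = DMSO wells while the 100% control is not disclosed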
Target sequence (O14672 214-748 limits assumed): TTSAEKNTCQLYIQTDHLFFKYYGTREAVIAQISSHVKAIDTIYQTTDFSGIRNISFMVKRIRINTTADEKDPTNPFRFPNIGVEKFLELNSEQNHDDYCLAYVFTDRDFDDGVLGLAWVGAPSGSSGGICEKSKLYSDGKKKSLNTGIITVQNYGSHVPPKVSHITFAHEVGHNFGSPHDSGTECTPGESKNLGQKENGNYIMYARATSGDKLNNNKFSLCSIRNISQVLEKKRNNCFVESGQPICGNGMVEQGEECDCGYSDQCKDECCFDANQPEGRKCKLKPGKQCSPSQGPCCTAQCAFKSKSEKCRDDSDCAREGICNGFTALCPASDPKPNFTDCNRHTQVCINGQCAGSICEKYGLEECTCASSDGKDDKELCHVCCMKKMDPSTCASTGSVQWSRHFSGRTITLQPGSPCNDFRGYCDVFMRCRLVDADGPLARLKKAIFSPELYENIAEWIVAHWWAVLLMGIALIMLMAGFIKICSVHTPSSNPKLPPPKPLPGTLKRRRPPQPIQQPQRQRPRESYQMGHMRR
ADAM10 confirm – human ADAM10 inhibition, confirmation; shares compounds with ADAM10 inh; inhibition, % at 6.95 µM; actives 1% (n = 2,100); ADAM10 QFRET peptide cleavage, EDANS fluorescence;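 active = inhibition above about 20% chosen separately for each screening run, limit read from the data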;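 also: 0% = DMSO wells and 100% = marimastat wells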
ADAM17 counter – inhibits human ADAM17 in ADAM10 exosite counter-screen. shares compounds with ADAM10 inh. ADAM17 QFRET peptide cleavage, EDANS fluorescence. inhibition, % at 6.95 µM. actives 0.5% (n = 2,100). AID 743214;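 active = mean triplicate inhibition above the solvent-only control wells' mean plus 3 SD, cut at about 12% in these data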;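 also: 0% = DMSO wells and 100% = marimastat wells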
ADAM10 counter – ADAM10 inhibition, counter-screen for ADAM17 exosite hits; shares compounds with ADAM17 inh; recombinant ADAM10, EDANS/DABCYL FRET peptide cleavage, 3 h; inhibition, % at 6.95 µM; actives 47% (n = 2,900); AID 743256;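 active = mean inhibition over the triplicate runs exceeds the activity threshold set in the earlier primary screen, cut at about 20% in these data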;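 also: 0% = DMSO wells and 100% = marimastat wells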
ADAM17 confirm – confirmation of inhibitors of human ADAM17; AID 743257; shares compounds with ADAM17 inh; recombinant ADAM17, EDANS/DABCYL QFRET peptide cleavage; inhibition, % at 6.95 µM; actives 65% (n = 2,900);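 active = mean inhibition across replicates above the hit cutoff set in the primary screen, cut at about 8.5% in these data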;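 also: 0% = DMSO wells and 100% = marimastat wells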
An asterisk follows results filed as active; / = no result given. An excerpt weighted towards active compounds, which were near 1.9% of everything screened.

SMILES	FAS-TE inh	ADAM17 inh	SENP1 FRET inh	ADAM10 inh	ADAM10 confirm	ADAM17 counter	ADAM10 counter	ADAM17 confirm
Cc1nn(-c2ccc(C(F)(F)F)cn2)c(C)c1Oc1ccccc1O	20.4	0.4	1.6	5.7	/	/	/	/
O=C1NC(Cc2ccccc2)c2nc3ccccc3c(=O)n2-c2cc(Cl)ccc21 (configuration not stated)	/	16.7*	/	25.4*	4.0	0.8	22.7*	11.6*
Nc1ccc2c(c1)Cc1cc(N)c(Cl)cc1-2	-1.9	12.1*	-5.7	27.2*	9.0	5.3	-4.8	4.3
Cc1cc(C)cc(C(=O)OCCCN(C)C2CN(Cc3cn(Cc4ccccc4C(F)(F)F)nn3)S(=O)(=O)C2)c1 (configuration not stated)	/	2.4	/	9.6	/	/	/	/
O=C1/C(=C\c2ccc(O)c(O)c2)SC(=S)N1Cc1ccccc1	25.1	8.9*	-26.4	23.0*	9.2	3.5	35.6*	20.9*
CC(=O)c1cccc(-c2ccnc3c2CC(C(=O)Nc2cccc(C(F)(F)F)c2)O3)c1 (configuration not stated)	39.0	8.9*	-2.5	5.3	/	/	14.4	8.6
COc1cc(NC(=O)c2[nH]c(C)c(C(C)=O)c2C)c(OC)cc1Cl	/	-3.4	/	0.8	/	/	/	/
COc1ccc(C2Nc3ccccc3C(=O)N2Cc2ccc(C)o2)cc1COc1c(C)cccc1C (configuration not stated)	/	-82.3	/	-202.1	/	/	/	/
COc1ccc(S(=O)(=O)n2nc(-c3ccc(Cl)cc3)cc2N)cc1	20.1	9.0*	1.5	20.6*	3.1	0.9	14.8	8.9*
CCOC(=O)C1CCN(C(=O)c2cc3c(ccc4ccccc43)o2)CC1	15.4	0.9	1.3	-1.9	/	/	/	/
COc1ccc(NC(=O)Nc2ccc3c(c2)CC(=O)N([C@H](C)CO)C[C@@H](C)[C@H](CN(C)C(=O)Nc2ccccc2)O3)cc1	-14.3	4.4	0.5	3.5	/	/	/	/
Cc1cc(-c2n[nH]c(=S)n2N=Cc2c3ccccc3cc3ccccc23)n[nH]1	/	-8.2	/	-34.5	/	/	/	/
COc1ccc(C(c2c[nH]c3ccccc23)c2c[nH]c3ccccc23)cc1O	36.1	11.4*	-7.1	30.9*	12.7	4.0	42.6*	20.2*
CC(C)(C)OC(=O)N1CCC(N[C@@H](Cc2ccccc2)C(=O)NCCc2c[nH]c3ccccc23)(C(=O)NC2CCCCC2)CC1	/	10.4*	/	23.8*	6.9	1.5	34.0*	19.4*
COC(=O)[C@]12C[C@H](CC(=O)NCCCCc3ccccc3)C(=O)N(Cc3ccco3)C1=C[C@H](C(C)(C)C)O[C@@H]2C	/	9.3*	/	19.0	/	/	27.3*	14.9*
CCCCOCCCNC(=O)C[C@@H]1C[C@@]2(C(=O)OC)CC(C)(C)CC=C2N(Cc2cccc3ccccc23)C1=O	/	13.4*	0.4	21.6*	7.5	1.9	27.4*	16.4*
CCCCCC(=O)N1C[C@@H](O)[C@H](n2cc(COC(=O)c3ccccc3)nn2)C[C@@H]1c1ccc(C)cc1	6.5	3.7	-0.5	1.4	/	/	/	/
CC(C)C(C#CC1CC1)NCc1ccc2c(c1)OCO2 (configuration not stated)	/	-1.8	/	-5.0	/	/	/	/
Cc1ccc(O)c(N=Cc2cc(Cc3ccccc3)cc([N+](=O)[O-])c2O)c1	10.5	18.7*	10.3	37.6*	0.4	1.7	21.6*	7.8
OC(c1cc(F)cc(Cl)c1)c1ncc(-c2ccc(Cl)cc2)[nH]1 (configuration not stated)	15.3	17.3*	-1.5	29.1*	4.8	0.3	21.4*	11.2*
COc1ccc(N(CC(=O)Nc2ccc(F)cc2)S(=O)(=O)c2ccccc2[N+](=O)[O-])c(OC)c1	19.6	11.2*	0.5	24.8*	1.8	0.8	32.1*	14.1*
CCN(c1ccccc1)S(=O)(=O)c1ccc(C(=O)Nc2cccc(NC(C)=O)c2)cc1	7.9	8.9*	1.4	22.1*	7.7	1.7	3.0	3.0
